Results: ChEMBL document CHEMBL5230171, “Expanding the structure-activity relationships of alkynyl diphenylurea scaffold as promising antibacterial agents” (RSC Med Chem, 2023)
In brackets after ≈: the same amount, converted by molar mass. Activity calls are given as the source filed them. The rule behind the calls is not given here.

Legend:
Staphylococcus aureus [1] = experiment: Antibacterial activity against vancomycin resistant Staphylococcus aureus 9 assessed as inhibition of bacterial growth at 0.5 ug/ml incubated for 18 to 20 hrs by CLSI protocol based broth microdilution method; type: functional, organism-based; settings: dose 0.5 µg/ml, time 18-20 hrs
Staphylococcus aureus [2] = experiment: Antibacterial activity against vancomycin resistant Staphylococcus aureus 12 assessed as inhibition of bacterial growth at 0.5 ug/ml incubated for 18 to 20 hrs by CLSI protocol based broth microdilution method; type: functional, organism-based; settings: dose 0.5 µg/ml, time 18-20 hrs
Staphylococcus aureus [3] = experiment: Antibacterial activity against methicillin resistant Staphylococcus aureus 385 assessed as inhibition of bacterial growth at 0.5 ug/ml incubated for 18 to 20 hrs by CLSI protocol based broth microdilution method; type: functional, organism-based; settings: dose 0.5 µg/ml, time 18-20 hrs
Staphylococcus aureus [4] = experiment: Antibacterial activity against vancomycin resistant Staphylococcus aureus 10 assessed as inhibition of bacterial growth at 0.5 ug/ml incubated for 18 to 20 hrs by CLSI protocol based broth microdilution method; type: functional, organism-based; settings: dose 0.5 µg/ml, time 18-20 hrs
Staphylococcus aureus [5] = experiment: Antibacterial activity against methicillin sensitive Staphylococcus aureus 107 assessed as inhibition of bacterial growth at 0.5 ug/ml incubated for 18 to 20 hrs by CLSI protocol based broth microdilution method; type: functional, organism-based; settings: dose 0.5 µg/ml, time 18-20 hrs
Procedure, shortened: (§1)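 Staphylococcal and E. coli strains were diluted from a 0.5 McFarland suspension in cation-adjusted Mueller Hinton broth to ~5 × 10^5 CFU mL−1. They were incubated with serial dilutions of test agent in broth microdilution, and the MIC was recorded.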

Staphylococcus aureus [6] = experiment: Antibacterial activity against methicillin resistant Staphylococcus aureus 123 assessed as inhibition of bacterial growth at 0.5 ug/ml incubated for 18 to 20 hrs by CLSI protocol based broth microdilution method; type: functional, organism-based; settings: dose 0.5 µg/ml, time 18-20 hrs
Staphylococcus aureus [7] = experiment: Antibacterial activity against methicillin sensitive Staphylococcus aureus 6538 assessed as inhibition of bacterial growth at 0.5 ug/ml incubated for 18 to 20 hrs by CLSI protocol based broth microdilution method; type: functional, organism-based; settings: dose 0.5 µg/ml, time 18-20 hrs; procedure, shortened: as §1
Staphylococcus aureus [8] = experiment: Antibacterial activity against methicillin resistant Staphylococcus aureus 119 assessed as inhibition of bacterial growth at 0.5 ug/ml incubated for 18 to 20 hrs by CLSI protocol based broth microdilution method; type: functional, organism-based; settings: dose 0.5 µg/ml, time 18-20 hrs
Staphylococcus aureus [9] = experiment: Antibacterial activity against methicillin resistant Staphylococcus aureus 386 assessed as inhibition of bacterial growth at 0.5 ug/ml incubated for 18 to 20 hrs by CLSI protocol based broth microdilution method; type: functional, organism-based; settings: dose 0.5 µg/ml, time 18-20 hrs
Staphylococcus aureus [10] = experiment: Antibacterial activity against methicillin resistant Staphylococcus aureus 384 assessed as inhibition of bacterial growth at 0.5 ug/ml incubated for 18 to 20 hrs by CLSI protocol based broth microdilution method; type: functional, organism-based; settings: dose 0.5 µg/ml, time 18-20 hrs
Vero = experiment: Cytotoxicity against African green monkey Vero cells assessed as reduction in cell viability at 64 ug/ml incubated for 24 hrs by MTS assay; type: toxicity, cell-based; settings: chlorocebus sabaeus, dose 64 µg/ml
Procedure, shortened: (§2)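 Vero or HaCaT cells were exposed to 32, 64 and 128 μg mL−1 compound in triplicate for 24 h at 37 °C, 5% CO2, with a DMSO control. MTS was then added for 4 h and OD490 read. Analysis used two-way ANOVA with Dunnett's post hoc test (p < 0.05).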

[11] = Cytotoxicity against human HaCaT cells assessed as tolerance by measuring cell viability at 64 ug/ml incubated for 24 hrs by MTS assay relative to control; type: toxicity, cell-based; settings: at 64 µg/mL, read-out: Activity; procedure, shortened: as §2
Staphylococcus aureus [12] = experiment: Antibacterial activity against methicillin resistant Staphylococcus aureus NRS384 USA300 assessed as inhibition of bacterial growth incubated for 18 to 20 hrs by CLSI protocol based broth microdilution method; type: functional; settings: time 18-20 hrs
Procedure, shortened: (§3)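 Broth microdilution against staphylococcal clinical isolates. Each strain was prepared as a 0.5 McFarland suspension and diluted in cation-adjusted Mueller Hinton broth to ~5 × 10^5 CFU mL−1. Serial dilutions of test agents in DMSO stock were incubated with the bacteria, and the MIC was recorded.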

Staphylococcus aureus [13] = experiment: Antibacterial activity against methicillin sensitive Staphylococcus aureus 107 assessed as inhibition of bacterial growth incubated for 18 to 20 hrs by CLSI protocol based broth microdilution method; type: functional; settings: time 18-20 hrs; procedure, shortened: as §3
Staphylococcus aureus [14] = experiment: Antibacterial activity against methicillin resistant Staphylococcus aureus 384 assessed as inhibition of bacterial growth incubated for 18 to 20 hrs by CLSI protocol based broth microdilution method; type: functional; settings: time 18-20 hrs; procedure, shortened: as §3
Streptococcus pneumoniae [15] = experiment: Antibacterial activity against Streptococcus pneumoniae 700677 assessed as inhibition of bacterial growth incubated for 18 to 20 hrs by CLSI protocol based broth microdilution method; type: functional; settings: time 18-20 hrs
Procedure, shortened: (§4)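 Streptococci were diluted from a 0.5 McFarland suspension in cation-adjusted Mueller Hinton broth with 5% lysed horse blood. They were incubated with serial dilutions of test agent in broth microdilution, and the MIC was recorded.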

Staphylococcus aureus [16] = experiment: Antibacterial activity against methicillin resistant Staphylococcus aureus 123 assessed as inhibition of bacterial growth incubated for 18 to 20 hrs by CLSI protocol based broth microdilution method; type: functional; settings: time 18-20 hrs; procedure, shortened: as §3
Staphylococcus aureus [17] = experiment: Antibacterial activity against methicillin sensitive Staphylococcus aureus 6538 assessed as inhibition of bacterial growth incubated for 18 to 20 hrs by CLSI protocol based broth microdilution method; type: functional; settings: time 18-20 hrs; procedure, shortened: as §3
Staphylococcus aureus [18] = experiment: Antibacterial activity against methicillin resistant Staphylococcus aureus 385 assessed as inhibition of bacterial growth incubated for 18 to 20 hrs by CLSI protocol based broth microdilution method; type: functional; settings: time 18-20 hrs; procedure, shortened: as §3
Staphylococcus aureus [19] = experiment: Antibacterial activity against methicillin resistant Staphylococcus aureus 386 assessed as inhibition of bacterial growth incubated for 18 to 20 hrs by CLSI protocol based broth microdilution method; type: functional; settings: time 18-20 hrs; procedure, shortened: as §3
Streptococcus mutans = experiment: Antibacterial activity against Streptococcus mutans 25175 assessed as inhibition of bacterial growth incubated for 18 to 20 hrs by CLSI protocol based broth microdilution method; type: functional; settings: time 18-20 hrs; procedure, shortened: as §4
Enterococcus faecalis = experiment: Antibacterial activity against Enterococcus faecalis 51299 assessed as inhibition of bacterial growth incubated for 18 to 20 hrs by CLSI protocol based broth microdilution method; type: functional; settings: time 18-20 hrs
Procedure, shortened: (§5)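 Enterococci and L. monocytogenes were diluted from a 0.5 McFarland suspension in TSB. They were incubated with serial dilutions of test agent in broth microdilution, and the MIC was recorded.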

[20] = tested on: Staphylococcus epidermidis; experiment: Antibacterial activity against Staphylococcus epidermidis 101 assessed as inhibition of bacterial growth incubated for 18 to 20 hrs by CLSI protocol based broth microdilution method; type: functional; settings: time 18-20 hrs; procedure, shortened: as §1
Staphylococcus aureus [21] = experiment: Antibacterial activity against vancomycin resistant Staphylococcus aureus 9 assessed as inhibition of bacterial growth incubated for 18 to 20 hrs by CLSI protocol based broth microdilution method; type: functional; settings: time 18-20 hrs; procedure, shortened: as §3
Streptococcus pyogenes [22] = experiment: Antibacterial activity against Streptococcus pyogenes MGAS 1882 assessed as inhibition of bacterial growth incubated for 18 to 20 hrs by CLSI protocol based broth microdilution method; type: functional; settings: time 18-20 hrs; procedure, shortened: as §4
Streptococcus pneumoniae [23] = experiment: Antibacterial activity against Streptococcus pneumoniae 51916 assessed as inhibition of bacterial growth incubated for 18 to 20 hrs by CLSI protocol based broth microdilution method; type: functional; settings: time 18-20 hrs; procedure, shortened: as §4
Staphylococcus aureus [24] = experiment: Antibacterial activity against vancomycin resistant Staphylococcus aureus 10 assessed as inhibition of bacterial growth incubated for 18 to 20 hrs by CLSI protocol based broth microdilution method; type: functional; settings: time 18-20 hrs; procedure, shortened: as §3
Staphylococcus aureus [25] = experiment: Antibacterial activity against vancomycin resistant Staphylococcus aureus 12 assessed as inhibition of bacterial growth incubated for 18 to 20 hrs by CLSI protocol based broth microdilution method; type: functional; settings: time 18-20 hrs; procedure, shortened: as §3
Streptococcus pyogenes [26] = experiment: Antibacterial activity against Streptococcus pyogenes MGAS 9882 assessed as inhibition of bacterial growth incubated for 18 to 20 hrs by CLSI protocol based broth microdilution method; type: functional; settings: time 18-20 hrs; procedure, shortened: as §4
Staphylococcus aureus [27] = experiment: Antibacterial activity against methicillin resistant Staphylococcus aureus 119 assessed as inhibition of bacterial growth incubated for 18 to 20 hrs by CLSI protocol based broth microdilution method; type: functional; settings: time 18-20 hrs; procedure, shortened: as §3
Enterococcus faecium = experiment: Antibacterial activity against Enterococcus faecium 700221 assessed as inhibition of bacterial growth incubated for 18 to 20 hrs by CLSI protocol based broth microdilution method; type: functional; settings: time 18-20 hrs; procedure, shortened: as §5
Listeria monocytogenes = experiment: Antibacterial activity against Listeria monocytogenes 19111 assessed as inhibition of bacterial growth incubated for 18 to 20 hrs by CLSI protocol based broth microdilution method; type: functional; settings: time 18-20 hrs; procedure, shortened: as §5

| SMILES | Activity (Staphylococcus aureus [1]) | Activity (Staphylococcus aureus [2]) | Activity (Staphylococcus aureus [3]) | Activity (Staphylococcus aureus [4]) | Activity (Staphylococcus aureus [5]) | Activity (Staphylococcus aureus [6]) | Activity (Staphylococcus aureus [7]) | Activity (Staphylococcus aureus [8]) | Activity (Staphylococcus aureus [9]) | Activity (Staphylococcus aureus [10]) | Activity (Vero) | viability at 24 h, 64 ug/ml [11] | MIC (Staphylococcus aureus [12]; read-out: MIC) | other results |
| --- | --- | --- | --- | --- | --- | --- | --- | --- | --- | --- | --- | --- | --- | --- |
| C/C(=N\NC(=N)N)c1ccc(NC(=O)Nc2ccc(C#CC(O)CC(C)C)cc2)cc1 (stereo not drawn) | Active | Active | Active | Active | Active | Active | Active | Active | Active | Active | – | – | – | – |
| C/C(=N\NC(=N)N)c1ccc(NC(=O)Nc2ccc(C#CC3CCCC3)cc2)cc1 | Active | Active | Active | Active | Active | Active | Active | Active | Active | Active | Non-Toxic | 100% | – | MIC (Staphylococcus aureus [12]): 2 µg/mL (≈ 4.97 µM) |
| C/C(=N\NC(=N)N)c1ccc(NC(=O)Nc2ccc(C#CC(C)(C)C)cc2)cc1 | Active | Active | Active | Active | Active | Active | Active | Active | Active | Active | – | – | 0.5 µg/mL (≈ 1.28 µM) | – |
| C/C(=N\NC(=N)N)c1ccc(NC(=O)Nc2ccc(C#CCC(C)C)cc2)cc1 | Active | Active | Active | Active | Active | Active | Active | Active | Active | Active | Non-Toxic | – | 0.5 µg/mL (≈ 1.28 µM) | MIC (Staphylococcus aureus [13]): 0.5 µg/mL (≈ 1.28 µM); MIC (Staphylococcus aureus [14]): 0.5 µg/mL (≈ 1.28 µM); MIC (Streptococcus pneumoniae [15]): 0.5 µg/mL (≈ 1.28 µM); MIC (Staphylococcus aureus [16]): 0.5 µg/mL (≈ 1.28 µM); MIC (Staphylococcus aureus [17]): 0.5 µg/mL (≈ 1.28 µM); MIC (Staphylococcus aureus [18]): 0.5 µg/mL (≈ 1.28 µM); MIC (Staphylococcus aureus [19]): 0.5 µg/mL (≈ 1.28 µM); MIC (Streptococcus mutans): 0.5 µg/mL (≈ 1.28 µM); MIC (Enterococcus faecalis): 0.5 µg/mL (≈ 1.28 µM); MIC [20]: 0.5 µg/mL (≈ 1.28 µM); MIC (Staphylococcus aureus [21]): 0.5 µg/mL (≈ 1.28 µM); MIC (Streptococcus pyogenes [22]): 0.5 µg/mL (≈ 1.28 µM); MIC (Streptococcus pneumoniae [23]): 0.5 µg/mL (≈ 1.28 µM); MIC (Staphylococcus aureus [24]): 0.5 µg/mL (≈ 1.28 µM); MIC (Staphylococcus aureus [25]): 0.5 µg/mL (≈ 1.28 µM); MIC (Streptococcus pyogenes [26]): 0.5 µg/mL (≈ 1.28 µM); MIC (Staphylococcus aureus [27]): 0.5 µg/mL (≈ 1.28 µM); MIC (Enterococcus faecium): 0.5 µg/mL (≈ 1.28 µM); MIC (Listeria monocytogenes): 0.5 µg/mL (≈ 1.28 µM) |
| CCCCCC#Cc1ccc(NC(=O)Nc2ccc(/C(C)=N/NC(=N)N)cc2)cc1 | Active | Active | Active | Active | Active | Active | Active | Active | Active | Active | Non-Toxic | 100% | 0.5 µg/mL (≈ 1.24 µM) | – |
| CCCCCCC#Cc1ccc(NC(=O)Nc2ccc(/C(C)=N/NC(=N)N)cc2)cc1 | Active | Active | Active | Active | Active | Active | Active | Active | Active | Active | Non-Toxic | 100% | 0.5 µg/mL (≈ 1.19 µM) | – |
| CC(=O)NC[C@H]1CN(c2ccc(N3CCOCC3)c(F)c2)C(=O)O1 | Active | Active | Active | Active | Active | Active | Active | Active | Active | Active | – | – | – | – |
| CCCC#Cc1ccc(NC(=O)Nc2ccc(/C(C)=N/NC(=N)N)cc2)cc1 | – | – | – | – | – | – | – | – | – | – | – | – | 0.5 µg/mL (≈ 1.33 µM) | – |
| C/C(=N\NC(=N)N)c1ccc(NC(=O)Nc2ccc(C#CC3CCCCC3)cc2)cc1 | – | – | – | – | – | – | – | – | – | – | – | – | 4000 µg/mL (≈ 9600 µM) | – |
